Laboratory results reported in ChEMBL document CHEMBL3525925, “In vitro studies on the oxidative metabolism of 20(s)-ginsenoside Rh2 in human, monkey, dog, rat, and mouse liver microsomes, and human liver s9” (Drug Metab Dispos, 2012).

Experiments:
Cytochrome P450 3A5 = Cytochrome P450 3A5 (Homo sapiens, UniProt P20815); test: Drug level in human recombinant CYP3A5 treated with 10 uM 20(S)-ginsenoside Rh2 for 60 mins by MS2 spectra; assay type: ADME; settings: recombinant enzyme, 1 h
Outline: (§1)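 Recombinant human P450 (50 nM) with 10 μM Rh2 under the microsomal conditions: 100 mM potassium phosphate pH 7.4, 2 mM NADPH, 37°C for 60 min. Stopped with equal volume ice-cold acetonitrile. Run in duplicate; products analysed by LC/ion-trap MSn.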

Cytochrome P450 3A4 = Cytochrome P450 3A4 (Homo sapiens, UniProt P08684); test: Drug level in human recombinant CYP3A4 treated with 10 uM 20(S)-ginsenoside Rh2 for 60 mins by MS2 spectra; assay type: ADME; settings: recombinant enzyme, 1 h; outline: as §1
[1] = Drug level in cynomolgus monkey liver microsomes treated with 10 uM 20(S)-ginsenoside Rh2 for 60 mins by MS2 spectra; assay type: ADME, Macaca fascicularis; settings: 1 h
Outline: (§2)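 Rh2 at 10 μM final (from methanol stock; 0.1% v/v methanol final) in 100 mM potassium phosphate pH 7.4 with 2 mM NADPH, open-to-air tubes at 37°C. 3 min preincubation, then started with liver microsomes or S9 at 1 mg/ml protein. Incubated 60 min, stopped with equal volume ice-cold acetonitrile. Controls lacked NADPH; duplicates. Metabolites detected by LC/ion-trap MSn.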

Liver microsome [2] = test: Drug level in beagle dog liver microsomes treated with 10 uM 20(S)-ginsenoside Rh2 for 60 mins by MS2 spectra; assay type: ADME, Canis lupus familiaris; settings: 1 h; outline: as §2
Liver [3] = test: Retention time in human liver S9 fraction treated with 10 uM 20(S)-ginsenoside Rh2 by MS2 spectra; assay type: ADME, subcellular
Outline: (§3)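 Samples: incubation mixed with equal volume methanol, centrifuged at 14,000g for 5 min, dried under nitrogen at 40°C, reconstituted. Separated on Eclipse XDB-C18 (4.6 × 150 mm, 5 μm) at 0.5 ml/min. Gradient: 0.1% formic acid in methanol against 0.1% formic acid in 5 mM ammonium acetate, 70% to 100% organic over 17 min. Ion-trap MSn detection.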

Liver [4] = test: Drug level in CD-1 mouse liver microsomes treated with 10 uM 20(S)-ginsenoside Rh2 for 60 mins by MS2 spectra; assay type: ADME; settings: 1 h; outline: as §2
Liver microsome [5] = test: Retention time in human liver microsomes treated with 10 uM 20(S)-ginsenoside Rh2 by MS2 spectra; assay type: ADME; outline: as §3
Liver microsome [6] = test: Drug level in Sprague-Dawley rat liver microsomes treated with 10 uM 20(S)-ginsenoside Rh2 for 60 mins by MS2 spectra; assay type: ADME; settings: 1 h; outline: as §2
Liver [7] = test: Drug level in human liver S9 fraction treated with 10 uM 20(S)-ginsenoside Rh2 for 60 mins by MS2 spectra; assay type: ADME, subcellular; settings: s9, 1 h; outline: as §2
Liver microsome [8] = test: Drug level in human liver microsomes treated with 10 uM 20(S)-ginsenoside Rh2 for 60 mins by MS2 spectra; assay type: ADME; settings: 1 h; outline: as §2
Liver cytosol [9] = test: Drug metabolism in human liver cytosol assessed as 26-carboxy,20(S)-Ginsenoside Rh2 formation at 10 uM by LC/MS analysis in presence of 50 uM 4-methylpyrazole alcohol dehydrogenase inhibitor; assay type: ADME
Outline: (§4)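 Pooled human liver cytosol (1 mg/ml) with 2 mM NAD+ and inhibitor in 100 mM potassium phosphate pH 7.4; inhibitors given from DMSO, 0.1% v/v final. After 15 min preincubation at 37°C, started with 10 μM M1-1 or 26-aldehyde-Rh2. Run 60 min, stopped with ice-cold acetonitrile. Duplicates, uninhibited controls; M2-3 acid measured by LC/MSn.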

Liver cytosol [10] = test: Drug metabolism in human liver cytosol assessed as 26-carboxy,20(S)-Ginsenoside Rh2 formation at 10 uM by LC/MS analysis in presence of 50 uM disulfiram aldehyde dehydrogenase inhibitor; assay type: ADME; outline: as §4
Liver cytosol [11] = test: Drug metabolism in human liver cytosol assessed as 26-carboxy,20(S)-Ginsenoside Rh2 formation at 10 uM by LC/MS analysis in presence of 100 uM raloxifene aldehyde oxidase inhibitor; assay type: ADME; settings: in the assay text read “100 nM raloxifene” for “100 uM raloxifene”; outline: as §4

Sequence of Cytochrome P450 3A5 (P20815 whole entry): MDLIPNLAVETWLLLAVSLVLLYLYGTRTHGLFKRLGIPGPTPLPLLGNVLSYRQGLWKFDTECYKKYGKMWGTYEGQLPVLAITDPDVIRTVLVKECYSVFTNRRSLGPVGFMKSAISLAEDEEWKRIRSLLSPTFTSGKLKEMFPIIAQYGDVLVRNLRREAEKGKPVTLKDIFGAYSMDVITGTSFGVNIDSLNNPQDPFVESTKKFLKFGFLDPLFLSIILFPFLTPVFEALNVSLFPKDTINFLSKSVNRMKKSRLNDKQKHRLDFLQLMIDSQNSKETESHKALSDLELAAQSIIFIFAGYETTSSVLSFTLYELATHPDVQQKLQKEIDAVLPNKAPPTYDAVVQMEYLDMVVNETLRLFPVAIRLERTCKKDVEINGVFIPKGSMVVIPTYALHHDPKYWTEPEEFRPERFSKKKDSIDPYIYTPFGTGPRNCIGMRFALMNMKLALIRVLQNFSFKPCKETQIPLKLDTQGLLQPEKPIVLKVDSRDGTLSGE
Sequence of Cytochrome P450 3A4 (P08684 whole entry): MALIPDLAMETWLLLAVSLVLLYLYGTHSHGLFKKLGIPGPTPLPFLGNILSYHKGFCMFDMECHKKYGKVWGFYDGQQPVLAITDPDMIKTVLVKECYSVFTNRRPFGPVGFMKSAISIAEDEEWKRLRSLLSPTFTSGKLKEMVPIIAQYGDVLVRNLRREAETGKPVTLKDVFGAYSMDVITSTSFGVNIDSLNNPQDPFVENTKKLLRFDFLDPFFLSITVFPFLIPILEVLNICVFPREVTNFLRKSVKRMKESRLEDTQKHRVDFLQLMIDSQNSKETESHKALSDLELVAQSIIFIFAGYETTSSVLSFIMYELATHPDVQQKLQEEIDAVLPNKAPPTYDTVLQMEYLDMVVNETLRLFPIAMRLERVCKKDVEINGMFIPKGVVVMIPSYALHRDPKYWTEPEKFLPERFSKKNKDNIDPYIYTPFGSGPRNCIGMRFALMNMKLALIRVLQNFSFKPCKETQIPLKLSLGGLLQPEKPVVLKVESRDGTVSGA

Row | Drug metabolism (Cytochrome P450 3A5) | Drug metabolism (Cytochrome P450 3A4) | Drug metabolism [1] | Drug metabolism (Liver microsome [2]) | Retention_time (Liver [3]) [min] | Drug metabolism (Liver [4]) | Retention_time (Liver microsome [5]) [min] | Drug metabolism (Liver microsome [6]) | Drug metabolism (Liver [7]) | Drug metabolism (Liver microsome [8]) | Drug metabolism (Liver cytosol [9]) | Drug metabolism (Liver cytosol [10]) | Drug metabolism (Liver cytosol [11]) | SMILES
1 | metabolite_not_detected | metabolite_detected | metabolite_detected | metabolite_detected | 20 | metabolite_detected | 20 | metabolite_detected | metabolite_detected | metabolite_detected | – | – | – | CC1(C)O[C@H]1CC[C@](C)(O)[C@H]1CC[C@]2(C)[C@@H]1[C@H](O)C[C@@H]1[C@@]3(C)CC[C@H](O[C@@H]4O[C@H](CO)[C@@H](O)[C@H](O)[C@H]4O)C(C)(C)[C@@H]3CC[C@]12C
2 | metabolite_not_detected | metabolite_detected | metabolite_detected | metabolite_not_detected | 16.7 | metabolite_detected | 16.7 | metabolite_detected | metabolite_detected | metabolite_detected | – | – | – | CC(O)(CO)[C@H]1CC[C@@](C)([C@H]2CC[C@]3(C)[C@@H]2[C@H](O)C[C@@H]2[C@@]4(C)CC[C@H](O[C@@H]5O[C@H](CO)[C@@H](O)[C@H](O)[C@H]5O)C(C)(C)[C@@H]4CC[C@]23C)O1 (stereo partly drawn)
3 | metabolite_not_detected | metabolite_detected | metabolite_detected | metabolite_not_detected | 16.2 | metabolite_detected | 16.2 | metabolite_detected | metabolite_detected | metabolite_detected | – | – | – | CC(O)(CO)[C@@H]1CC[C@@](C)([C@H]2CC[C@]3(C)[C@@H]2[C@H](O)C[C@@H]2[C@@]4(C)CC[C@H](O[C@@H]5O[C@H](CO)[C@@H](O)[C@H](O)[C@H]5O)C(C)(C)[C@@H]4CC[C@]23C)O1 (stereo partly drawn)
4 | metabolite_not_detected | metabolite_detected | metabolite_detected | metabolite_not_detected | 14 | metabolite_not_detected | 14 | metabolite_detected | metabolite_detected | metabolite_detected | – | – | – | C/C(=C\CC[C@](C)(O)[C@H]1CC[C@]2(C)[C@@H]1[C@H](O)C[C@@H]1[C@@]3(C)CC[C@H](O[C@@H]4O[C@H](CO)[C@@H](O)[C@H](O)[C@H]4O)C(C)(C)[C@@H]3CC[C@]12C)C(=O)O
5 | – | – | – | – | – | – | – | – | – | – | metabolite_not_detected | metabolite_not_detected | metabolite_not_detected | C/C(C=O)=C\CC[C@](C)(O)[C@H]1CC[C@]2(C)[C@@H]1[C@H](O)C[C@@H]1[C@@]3(C)CC[C@H](O[C@@H]4O[C@H](CO)[C@@H](O)[C@H](O)[C@H]4O)C(C)(C)[C@@H]3CC[C@]12C
6 | metabolite_not_detected | metabolite_detected | metabolite_detected | metabolite_not_detected | 15.6 | metabolite_detected | 15.6 | metabolite_detected | metabolite_detected | metabolite_detected | – | – | – | CC1(C)[C@@H](O[C@@H]2O[C@H](CO)[C@@H](O)[C@H](O)[C@H]2O)CC[C@]2(C)[C@H]3C[C@@H](O)[C@@H]4[C@@H]([C@@](C)(O)CC[C@@H]5O[C@@]5(C)CO)CC[C@@]4(C)[C@]3(C)CC[C@@H]12
7 | metabolite_detected | metabolite_detected | metabolite_detected | metabolite_detected | 18.3 | metabolite_detected | 18.3 | metabolite_detected | metabolite_detected | metabolite_detected | – | – | – | C/C(=C/CC[C@](C)(O)[C@H]1CC[C@]2(C)[C@@H]1[C@H](O)C[C@@H]1[C@@]3(C)CC[C@H](O[C@@H]4O[C@H](CO)[C@@H](O)[C@H](O)[C@H]4O)C(C)(C)[C@@H]3CC[C@]12C)CO
8 | metabolite_not_detected | metabolite_detected | metabolite_detected | metabolite_detected | 12.2 | metabolite_detected | 12.2 | metabolite_detected | metabolite_detected | metabolite_detected | – | – | – | CC1(C)[C@@H](O[C@@H]2O[C@H](CO)[C@@H](O)[C@H](O)[C@H]2O)CC[C@]2(C)[C@H]3C[C@@H](O)[C@@H]4[C@@H]([C@@](C)(O)CCC=C(CO)CO)CC[C@@]4(C)[C@]3(C)CC[C@@H]12
9 | metabolite_not_detected | metabolite_detected | metabolite_detected | metabolite_not_detected | 13.2 | metabolite_detected | 13.2 | metabolite_detected | metabolite_detected | metabolite_detected | – | – | – | C/C(=C/CC[C@](C)(O)[C@H]1CC[C@]2(C)[C@@H]1[C@H](O)C[C@@H]1[C@@]3(C)CC[C@H](O[C@@H]4O[C@H](CO)[C@@H](O)[C@H](O)[C@H]4O)C(C)(C)[C@@H]3CC[C@]12C)C(=O)O

Row | SMILES | Drug metabolism (Cytochrome P450 3A5) | Drug metabolism (Cytochrome P450 3A4) | Drug metabolism [1] | Drug metabolism (Liver microsome [2]) | Retention_time (Liver [3]) [min] | Drug metabolism (Liver [4]) | Retention_time (Liver microsome [5]) [min] | Drug metabolism (Liver microsome [6]) | Drug metabolism (Liver [7]) | Drug metabolism (Liver microsome [8]) | Drug metabolism (Liver cytosol [9]) | Drug metabolism (Liver cytosol [10]) | Drug metabolism (Liver cytosol [11])
10 | CC(C)(O)[C@H]1CC[C@@](C)([C@H]2CC[C@]3(C)[C@@H]2[C@H](O)C[C@@H]2[C@@]4(C)CC[C@H](O[C@@H]5O[C@H](CO)[C@@H](O)[C@H](O)[C@H]5O)C(C)(C)[C@@H]4CC[C@]23C)O1 | metabolite_not_detected | metabolite_detected | metabolite_detected | metabolite_detected | 20.2 | metabolite_detected | 20.2 | metabolite_detected | metabolite_detected | metabolite_detected | – | – | –
11 | CC(C)(O)[C@@H]1CC[C@@](C)([C@H]2CC[C@]3(C)[C@@H]2[C@H](O)C[C@@H]2[C@@]4(C)CC[C@H](O[C@@H]5O[C@H](CO)[C@@H](O)[C@H](O)[C@H]5O)C(C)(C)[C@@H]4CC[C@]23C)O1 | metabolite_detected | metabolite_detected | metabolite_detected | metabolite_detected | 18.9 | metabolite_detected | 18.9 | metabolite_detected | metabolite_detected | metabolite_detected | – | – | –
